In ChEMBL document CHEMBL2016548, “Synthesis and evaluation of anti-thrombotic activity of benzocoumarin amide derivatives” (Bioorg Med Chem Lett, 2012):
The source made the active and inactive calls. No cut-off for these calls is given here.

Assays:
[1] = test system: Mus musculus; test: Increase of bleeding time in mouse at 30 uM/kg, po administered 60 mins prior to tail incision; assay type: ADME, organism-based; conditions: in vivo, 1 h
Procedure, shortened: (§1)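 Compound, aspirin or vehicle given orally 60 min before cutting the tail 2 mm from the tip, five mice per group. Blood was blotted onto filter paper every 10–15 s until flow stopped. Bleeding time is the interval from incision to cessation.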

[2] = test system: Mus musculus; test: Anti-thrombotic activity in collagen and adrenaline challenged mouse pulmonary thromboembolism model assessed as protection from paralysis or death at 30 uM/kg, po administered 60 mins prior to thrombotic challenge; assay type: functional
Procedure, shortened: (§2)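 Mice were dosed orally 60 min before the challenge, alongside a vehicle group. Pulmonary thromboembolism was then induced by tail-vein injection of a collagen plus adrenaline mixture. Groups held ten mice per test agent and five per reference drug or vehicle. The read-out was % protection against hind-limb paralysis or death.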

[3] = test system: Platelet; test: Antiplatelet activity in mouse platelet rich plasma assessed as inhibition of collagen-induced platelet aggregation at 100 uM by aggregometry; assay type: functional, cell-free
Procedure, shortened: (§3)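 Mice anaesthetized with ether and bled by cardiac puncture. Platelet-rich plasma was pooled, split into sub-pools and spiked with compound or vehicle. Aggregation was induced with ADP or collagen and followed on a dual-channel aggregometer. Data given as mean ± SEM, n = 3, compared against vehicle control.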

[4] = test system: Mus musculus; test: Increase of bleeding time in mouse at 30 mg/kg, po administered 60 mins prior to tail incision; assay type: ADME, organism-based; set-up: dose 30 mg/kg, route oral; conditions: in vivo, 1 h; procedure, shortened: as §1
[5] = test system: Mus musculus; test: Anti-thrombotic activity in collagen and adrenaline challenged mouse pulmonary thromboembolism model assessed as protection from paralysis or death at 30 mg/kg, po administered 60 mins prior thrombotic challenge; assay type: functional; procedure, shortened: as §2
[6] = test system: Platelet; test: Antiplatelet activity in mouse platelet rich plasma assessed as inhibition of ADP-induced platelet aggregation at 100 uM by aggregometry; assay type: functional, cell-free; procedure, shortened: as §3
[7] = test system: Platelet; test: Antiplatelet activity in mouse platelet rich plasma assessed as inhibition of ADP-induced platelet aggregation at 10 uM by aggregometry; assay type: functional, cell-free; procedure, shortened: as §3
[8] = test system: Platelet; test: Antiplatelet activity in mouse platelet rich plasma assessed as inhibition of collagen-induced platelet aggregation at 30 uM by aggregometry; assay type: functional, cell-free; procedure, shortened: as §3
[9] = test system: Platelet; test: Antiplatelet activity in mouse platelet rich plasma assessed as inhibition of collagen-induced platelet aggregation at 10 uM by aggregometry; assay type: functional, cell-free; procedure, shortened: as §3
[10] = test system: Plasma; test: Anticoagulant activity in mouse platelet poor plasma assessed as increase in prothrombin time at 10 uM by coagulometry; assay type: functional, cell-free
Procedure, shortened: (§4)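 Mice anaesthetized with ether and bled by cardiac puncture. Platelet-poor plasma was pooled, split into sub-pools and spiked with compound or vehicle. Thrombin time, prothrombin time and APTT were run with commercial kits per manufacturer's instructions on a semi-automated coagulometer. Data given as mean ± SEM, n = 3, compared against vehicle control.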

[11] = test system: Platelet; test: Antiplatelet activity in mouse platelet rich plasma assessed as inhibition of ADP-induced platelet aggregation at 30 uM by aggregometry; assay type: functional, cell-free; procedure, shortened: as §3
[12] = test system: Plasma; test: Anticoagulant activity in mouse platelet poor plasma assessed as increase in activated partial thromboplastin time at 30 uM by coagulometry; assay type: functional, cell-free; procedure, shortened: as §4
[13] = test system: Plasma; test: Anticoagulant activity in mouse platelet poor plasma assessed as increase in thrombin time at 10 uM by coagulometry; assay type: functional, cell-free; procedure, shortened: as §4
[14] = test system: Plasma; test: Anticoagulant activity in mouse platelet poor plasma assessed as increase in prothrombin time at 30 uM by coagulometry; assay type: functional, cell-free; procedure, shortened: as §4
[15] = test system: Plasma; test: Anticoagulant activity in mouse platelet poor plasma assessed as increase in activated partial thromboplastin time at 10 uM by coagulometry; assay type: functional, cell-free; procedure, shortened: as §4
[16] = test system: Plasma; test: Anticoagulant activity in mouse platelet poor plasma assessed as increase in thrombin time at 30 uM by coagulometry; assay type: functional, cell-free; procedure, shortened: as §4
[17] = test system: Mus musculus; test: Ex-vivo antiplatelet activity in mouse platelet rich plasma assessed as inhibition of collagen-induced platelet aggregation at 30 uM/kg, po for 3 days by aggregometry; assay type: functional
[18] = test system: Mus musculus; test: Ex-vivo antiplatelet activity in mouse platelet rich plasma assessed as inhibition of ADP-induced platelet aggregation at 30 uM/kg, po for 3 days by aggregometry; assay type: functional
[19] = test system: Mus musculus; test: Ex-vivo anticoagulant activity in mouse platelet poor plasma assessed as increase in thrombin time at 30 uM/kg, po for 3 days by coagulometry; assay type: functional
Procedure, shortened: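 Mice were dosed orally for three days, then bled by cardiac puncture under ether anaesthesia. Thrombin time was measured in platelet-poor plasma with a commercial kit on a semi-automated coagulometer and compared with vehicle-treated controls.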

Structure (SMILES): Cc1cc(=O)oc2c1ccc1c(OCC(=O)N3CCOCC3)cccc12
- Activity [1]: 66.8%
- Activity [2]: 30%

Structure (SMILES): COc1ccc(CNC(=O)COc2cccc3c2ccc2c(C)cc(=O)oc23)cc1
- Activity [1]: 8.2%
- Activity [2]: 10%

Structure (SMILES): Cc1cc(=O)oc2c1ccc1c(OCC(=O)N3CCN(C)CC3)cccc12
- Activity [1]: 8.5%
- Activity [2]: 10%

Structure (SMILES): Cc1cc(=O)oc2c1ccc1c(OCC(=O)N3CCCCC3)cccc12
- Activity [1]: 58.5%
- Activity [2]: 30%

Structure (SMILES): CC(=O)Oc1ccccc1C(=O)O [ASPIRIN]
- inhibition [3]: Active
- Activity [4]: 100%
- Activity [5]: 37%
- inhibition [6]: Active

Structure (SMILES): Cc1cc(=O)oc2c1ccc1c(OCC(=O)Nc3ccc(S(N)(=O)=O)cc3)cccc12
- Activity [1]: 16.5%
- Activity [2]: <10%

Structure (SMILES): Cc1cc(=O)oc2c1ccc1c(OCC(=O)NCCCO)cccc12
- inhibition [7]: inactive
- inhibition [8]: Active
- inhibition [9]: inactive
- Activity [1]: 112.5%
- Activity [10]: inactive
- Activity [2]: 45%
- inhibition [11]: Active
- Activity [12]: inactive
- Activity [13]: inactive
- Activity [14]: inactive
- Activity [15]: inactive
- Activity [16]: Active

Structure (SMILES): Cc1cc(=O)oc2c1ccc1c(OCC(=O)Nc3cccc(C(=O)O)c3)cccc12
- Activity [1]: 8.5%
- Activity [2]: <10%

Structure (SMILES): CCCNC(=O)COc1cccc2c1ccc1c(C)cc(=O)oc12
- inhibition [7]: inactive
- inhibition [8]: Active
- inhibition [9]: inactive
- Activity [1]: 91.5%
- Activity [10]: inactive
- Activity [2]: 40%
- inhibition [11]: Active
- Activity [12]: inactive
- Activity [13]: inactive
- Activity [14]: inactive
- Activity [15]: inactive
- Activity [16]: Active

Structure (SMILES): Cc1ccc(CNC(=O)COc2cccc3c2ccc2c(C)cc(=O)oc23)cc1C
- Activity [1]: 58.5%

Structure (SMILES): Cc1cc(=O)oc2c1ccc1c(OCC(=O)NC3CCCCC3)cccc12
- Activity [1]: 0%
- Activity [2]: 10%

Structure (SMILES): Cc1cc(=O)oc2c1ccc1c(OCC(=O)NC(C)(C)C)cccc12
- inhibition [7]: inactive
- inhibition (INH) [17]: 90%
- inhibition [8]: Active
- inhibition [9]: inactive
- inhibition (INH) [18]: 38%
- Activity [1]: 96.5%
- Activity [19]: 74%
- Activity [10]: inactive
- Activity [2]: 40%
- inhibition [11]: Active
- Activity [12]: inactive
- Activity [13]: inactive
- Activity [14]: inactive
- Activity [15]: inactive
- Activity [16]: Active

Structure (SMILES): COc1cc(NC(=O)COc2cccc3c2ccc2c(C)cc(=O)oc23)cc(OC)c1OC
- Activity [1]: 41.7%
- Activity [2]: 20%

Structure (SMILES): Cc1cc(=O)oc2c1ccc1c(OCC(=O)NCc3ccccc3)cccc12
- Activity [1]: 8.5%
- Activity [2]: 10%

Structure (SMILES): Cc1cc(=O)oc2c1ccc1c(OCC(=O)NC(C)C)cccc12
- Activity [1]: 66.5%
- Activity [2]: 10%
